An excerpt weighted towards active compounds, which were near 2.5% of everything screened.
VIM-2 inh: VIM-2 metallo-beta-lactamase inhibitors, primary screen, biochemical, epi-absorbance readout, Pseudomonas aeruginosa enzyme; purified VIM-2, nitrocefin hydrolysis, epi-absorbance fluorescence; inhibition, % at 5.6 µM; 290,000 tested, 0.89% active;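 active means inhibition above the mean of all tested compounds plus 3 SD, cutoff set per screening run, cut at about 7.5% in these data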;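 further: red hydrolysis product quenches plate fluorescence so inhibitors raise well fluorescence; 0% = enzyme with DMSO and 100% = DMSO without enzyme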
m5-HT2A agonist: mouse Htr2a agonists via beta-arrestin recruitment, primary screen, cell-based, luminescence. 360,000 tested, 0.66% active. activation, % at 7.6 µM. CHO-K1 mHTR2A beta-arrestin complementation; percent of 30 µM serotonin response. AID 624169, 2012;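 active means activation above a run cutoff, the mean activation of all tested compounds plus 3 SD, cut at about 14% in these data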;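 further: 0% = plate median of compound wells and 100% = 30 µM serotonin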
dFosB activator: activators of delta FosB homodimer, primary screen, biochemical, fluorescence polarization, TAMRA-CDK5 oligo, single point | Protein FosB (Mus musculus), P13346 | purified delta FosB; percent of positive-control signal above neutral wells | activation, % at 25 µM | 340,000 tested, 0.99% active;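 active means mean activation above about 17%, with every replicate also reaching it, limit read from the data, passing the limit was not always enough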
Target sequence (P13346 whole entry, looked up): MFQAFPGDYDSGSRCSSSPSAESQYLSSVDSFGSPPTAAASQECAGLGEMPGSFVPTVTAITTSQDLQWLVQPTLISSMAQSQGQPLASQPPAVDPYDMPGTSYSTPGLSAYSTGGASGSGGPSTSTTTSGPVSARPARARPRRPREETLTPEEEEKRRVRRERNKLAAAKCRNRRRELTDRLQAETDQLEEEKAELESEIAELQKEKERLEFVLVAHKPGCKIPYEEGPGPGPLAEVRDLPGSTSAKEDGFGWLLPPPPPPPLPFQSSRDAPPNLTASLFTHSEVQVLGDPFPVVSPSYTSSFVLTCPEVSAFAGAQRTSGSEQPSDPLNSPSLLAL
IMP-1 inhibitor: IMP-1 metallo-beta-lactamase inhibitors, primary screen, biochemical, epi-absorbance readout, Pseudomonas aeruginosa enzyme. metallo-beta-lactamase IMP-1 (Pseudomonas aeruginosa). purified IMP-1, nitrocefin hydrolysis, epi-absorbance fluorescence. inhibition, % at 5.6 µM. 290,000 tested, 0.45% active. AID 1556, 2009;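 active means inhibition above the mean plus 3 SD of all compounds in the same screening run, cut at about 4.5% in these data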;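 further: 0% = IMP-1 with DMSO and 100% = DMSO wells lacking enzyme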
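assay system = purified recombinant IMP-1 metallo-beta-lactamase enzyme | schedule = 15 min preincubation plus 25 min reaction at 25 °C | signal = Epi-absorbance fluorescence, 480 nm excitation, 530 nm emission | read-out basis = percent inhibition from optical density relative to buffer-blank wells | controls = IMP-1 with DMSO as 0%, enzyme-free DMSO as 100%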
* marks the source's active call; other numbers are inactive results.

How did Cc1ccc(Nc2nc(N)nc(CSc3nc(C)cc(C)n3)n2)cc1 do in these assays?
VIM-2 inh: 0.7; m5-HT2A agonist: -4.4; dFosB activator: -9.1; IMP-1 inhibitor: 4.9*

How did COc1ccc(CN2C(=NC(=O)C3CCCO3)SC3CS(=O)(=O)CC32)cc1 (stereo not drawn) do in these assays?
VIM-2 inh: -1.7; m5-HT2A agonist: -4.3; dFosB activator: -8.0; IMP-1 inhibitor: -3.9

How did S=c1[nH]nc(-c2ccncc2)n1CC1CCCO1 (stereo not drawn) do in these assays?
VIM-2 inh: 11.3*; m5-HT2A agonist: 0.1; dFosB activator: -0.3; IMP-1 inhibitor: -6.2

How did CN(C)CCCN(Cc1ccccc1)C(=S)Nc1cccc(C(F)(F)F)c1 do in these assays?
VIM-2 inh: -2.2; m5-HT2A agonist: -3.4; dFosB activator: -7.6; IMP-1 inhibitor: -2.0

How did Cc1ccc(NC(=O)CCNS(=O)(=O)c2ccc3[nH]c(=O)oc3c2)cc1 do in these assays?
VIM-2 inh: -2.8; m5-HT2A agonist: 5.6; dFosB activator: 4.4; IMP-1 inhibitor: -3.3

How did O=C(Nc1cccc(Cl)c1)c1cccc(N2C(=O)C3CC=CCC3C2=O)c1 (stereo not drawn) do in these assays?
VIM-2 inh: 1.1; m5-HT2A agonist: 3.3; dFosB activator: -4.3; IMP-1 inhibitor: 17.8*

Results for CC(C)C1OC2c3cccc4cccc(c34)C2N1c1ccccc1 (stereo not drawn) ?
VIM-2 inh: 2.5; m5-HT2A agonist: -5.7; dFosB activator: -3.3; IMP-1 inhibitor: 4.6*

What do the screens show for `N#Cc1cccc2c1-c1ccccc1/C2=N/NC(N)=O`?
VIM-2 inh: 10.4*; m5-HT2A agonist: -2.3; dFosB activator: -73.3; IMP-1 inhibitor: -3.5

Results for C[C@H]1c2cccc(O)c2C(O)=C2C(=O)C3(O)C(O)=C(C(N)=O)C(=O)[C@@H](N(C)C)[C@@H]3[C@@H](O)[C@@H]21 (stereo partly drawn) ?
m5-HT2A agonist: -0.4; dFosB activator: 2.3

How did Cc1onc(C(=O)Nc2c(C)n(C)n(-c3ccccc3)c2=O)c1[N+](=O)[O-] do in these assays?
VIM-2 inh: -1.4; m5-HT2A agonist: 3.5; dFosB activator: -2.3; IMP-1 inhibitor: -1.3

What do the screens show for `Cn1c2ccc(F)cc2c2nnc(SCC(=O)Nc3cccc(O)c3)nc21`?
VIM-2 inh: 8.8*; m5-HT2A agonist: 5.6; dFosB activator: -1.3; IMP-1 inhibitor: 1.1

Results for Cc1ccc(NC(=O)CS(=O)CC(=O)Nc2ccccc2-c2ccc(C)o2)cc1 (stereo not drawn) ?
VIM-2 inh: 9.1*; m5-HT2A agonist: -3.0; dFosB activator: 4.0; IMP-1 inhibitor: 3.1

How did CCc1ccc(NC(=O)C2CCCN(S(=O)(=O)c3cnc[nH]3)C2)cc1 (stereo not drawn) do in these assays?
VIM-2 inh: 0.3; m5-HT2A agonist: 3.3; dFosB activator: -0.5; IMP-1 inhibitor: -0.4

How did CCOCCCNC(=O)c1cc2c(=O)n(CC)c3ccccc3c2s1 do in these assays?
VIM-2 inh: 7.9*; m5-HT2A agonist: -4.7; dFosB activator: -35.6; IMP-1 inhibitor: -2.2

Results for COc1ccc(CCN(C)C2CCCN(C(=O)Cn3cnnn3)C2)cc1OC (stereo not drawn) ?
VIM-2 inh: -0.1; m5-HT2A agonist: 0.7; dFosB activator: 0.7; IMP-1 inhibitor: 0.6

Results for CSc1ccc(NC(=O)N2CC=C(n3c(=O)[nH]c4ccccc43)CC2)cc1 ?
VIM-2 inh: -2.1; m5-HT2A agonist: 0.5; dFosB activator: -6.7; IMP-1 inhibitor: 0.0

Results for CCOc1ccc(S(=O)(=O)N2CCOCC2)cc1NC(=O)CSCC(=O)Nc1ccc(OC)cc1 ?
m5-HT2A agonist: 0.9; dFosB activator: -2.5

What do the screens show for `Cc1cccn2c(=O)c3cc(C(=O)NCc4ccc(F)cc4)c(=N)n(CC4CCCO4)c3nc12` (stereo not drawn)?
VIM-2 inh: 3.2; m5-HT2A agonist: 6.0; dFosB activator: -8.8; IMP-1 inhibitor: -1.7

Results for O=C(/C=C/c1ccc(Br)cc1)c1ccc(NC2=NCCCS2)cc1 ?
VIM-2 inh: -2.7; m5-HT2A agonist: -9.0; dFosB activator: 20.1*; IMP-1 inhibitor: 2.0

What do the screens show for `CN(C)CCNc1ccc(CO)c2oc3ccc(O)cc3c(=O)c12`?
m5-HT2A agonist: -1.7; dFosB activator: 25.6*

How did O=C(c1cc2ccccc2o1)N1CCN=C1SCc1cccc(F)c1 do in these assays?
VIM-2 inh: -3.3; m5-HT2A agonist: -5.0; dFosB activator: -3.7; IMP-1 inhibitor: -1.9

What do the screens show for `Cc1ccc(NS(=O)(=O)c2cc(C(=O)NCCCN(C)C)ccc2Cl)cc1Cl`?
m5-HT2A agonist: -9.7; dFosB activator: -9.9

Results for Cc1cc(SCC(=O)Nc2c(C)n(C)n(-c3ccccc3)c2=O)n2c(nc3ccccc32)c1C#N ?
VIM-2 inh: 22.5*; IMP-1 inhibitor: -1.5

What do the screens show for `O=C(CN(Cc1cccs1)C(=O)CN1C(=O)COc2ccccc21)NCc1ccco1`?
VIM-2 inh: -0.4; m5-HT2A agonist: 0.9; dFosB activator: inconclusive; IMP-1 inhibitor: 5.4*

What do the screens show for `CCn1c2ccccc2c2nc3cc(OC)c(OC)cc3nc21`?
VIM-2 inh: 2.8; m5-HT2A agonist: 0.0; dFosB activator: 5.7; IMP-1 inhibitor: -1.0

How did CCN(CC)CCn1c2ccccc2c2nc3ccc([N+](=O)[O-])cc3cc21 do in these assays?
VIM-2 inh: -0.2; m5-HT2A agonist: -3.9; dFosB activator: 51.1*; IMP-1 inhibitor: 0.4

What do the screens show for `COc1ccc(CC(=O)Nc2cccc(-c3ccc4nncn4n3)c2)cc1OC`?
VIM-2 inh: -0.3; m5-HT2A agonist: 3.4; dFosB activator: 63.5*; IMP-1 inhibitor: -2.3

How did CC(=O)c1cccc(NC(=O)c2cccc(N3C(=O)c4ccccc4C3=O)c2)c1 do in these assays?
VIM-2 inh: -2.7; m5-HT2A agonist: 1.3; dFosB activator: 31.1*; IMP-1 inhibitor: -1.4

Results for CCNc1ccc(P(=O)(c2ccccc2)c2ccccc2)cc1 ?
VIM-2 inh: -1.1; m5-HT2A agonist: -2.3; dFosB activator: -1.2; IMP-1 inhibitor: -2.0

What do the screens show for `Cc1ccc(NC(=S)N(CCCN2CCCC2)Cc2cccn2Cc2ccc(Cl)cc2)cc1Cl`?
VIM-2 inh: -1.7; m5-HT2A agonist: -0.2; dFosB activator: 69.5*; IMP-1 inhibitor: -0.8

What do the screens show for `COc1ccc(/C=C/c2nc(S(=O)(=O)c3ccccc3)c(NCCCN(C)C)o2)cc1OC`?
VIM-2 inh: 8.8*; m5-HT2A agonist: -4.1; dFosB activator: -7.1; IMP-1 inhibitor: -3.9

How did COc1ccc2nc3cc(Cl)ccc3c(Nc3ccc(O)c(CN4CCN(C)CC4)c3)c2c1 do in these assays?
m5-HT2A agonist: -10.2; dFosB activator: 124.5*

Results for CCN1CCN(C(=S)NC(=O)c2cccc(Br)c2)CC1 ?
m5-HT2A agonist: -3.8; dFosB activator: -6.4

What do the screens show for `FC(F)(F)c1cccc(NC(=S)N(CCCN2CCCC2)Cc2cccn2Cc2ccc(Cl)cc2)c1`?
VIM-2 inh: -4.4; m5-HT2A agonist: -9.5; dFosB activator: 44.5*; IMP-1 inhibitor: -3.1

How did Cn1cc(-c2ccccc2C(N)=O)c(=O)c2cc(Cl)ccc21 do in these assays?
VIM-2 inh: -3.6; m5-HT2A agonist: 2.5; dFosB activator: -4.0; IMP-1 inhibitor: -4.8

Compound activity: PubChem, several laboratories
